Calls of active or inactive are those of the source. The calls are words filed in the database; no cut-off is given here.
Assays:
[1] = Plasma clearance in Sprague-Dawley rat at 2 mg/kg, iv; type: ADME, organism-based; design: dose 2 mg/kg, route intravenous
[2] = Inhibition of cytosolic phospholipase A2alpha by GLU micelle assay
Method in brief: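 Micellar assay with 7-hydroxycoumarinyl-γ-linolenate (GLU) substrate, presenting inhibitor and substrate to the enzyme in high-lipid micelles. Each run gives the mean of duplicate assays, and values come from at least two runs.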

Blood = experiment: Inhibition of TXB2 production in Sprague-Dawley rat whole blood; type: functional, tissue-based
Method in brief: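 Rat whole blood stimulated with calcium ionophore A23187 at 5 µM, with thromboxane B2 measured. Each run gives the mean of triplicate assays, and values come from at least two runs.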

MC9 [3] = experiment: Inhibition of LTB4 production in mouse MC9 cells; type: functional, cell-based
MC9 [4] = experiment: Inhibition of leukotrienes production in mouse MC9 cells; type: functional, cell-based
Method in brief: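 Murine MC-9 mast cells stimulated through the IgE receptor to release arachidonic acid. Leukotriene production (5-LO pathway) was quantified.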

MC9 [5] = experiment: Inhibition of PGF2apha production in arachidonic acid-stimulated mouse MC9 cells; type: functional, cell-based
MC9 [6] = experiment: Inhibition of PGF2alpha production in mouse MC9 cells; type: functional, cell-based
Rattus norvegicus [7] = experiment: Inhibition of carrageenan-induced paw edema in Sprague-Dawley rat administered 2 hrs before carrageenan challenge at 10 mg/kg, po; conditions: read-out: INH
Rattus norvegicus [8] = experiment: Inhibition of PGE2 production in carrageenan-stimulated rat air pouch model at 2 mg/kg, ip after 6 hrs; type: functional; conditions: route intraperitoneal
Method in brief: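 Rats given an intraperitoneal dose. Carrageenan was injected into a preformed air pouch, contents were collected 6 h later, and PGE2 was quantified.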

Rattus norvegicus [9] = experiment: Reduction in cartilage damage in Freund's adjuvant-induced arthritis Lewis rat model at 5 mg/kg, po for 11 days; type: functional, organism-based; design: dose 5 mg/kg
Method in brief: (§1)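 Arthritis was induced in Lewis rats by intradermal complete Freund's adjuvant at the base of the tail. Oral treatment began on day 8, when mean clinical joint scores were 12, and continued for 11 days. Tarsal joints were taken at necropsy and lesions were scored histologically in blinded fashion.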

Rattus norvegicus [10] = experiment: Inhibition of carrageenan-induced paw edema in Sprague-Dawley rat administered 2 hrs before carrageenan challenge at 25 mg/kg, po; type: functional
[11] = Plasma concentration in adjuvant-induced arthritis Lewis rat model at 5 mg/kg, po after 16 hrs; type: ADME, organism-based; design: dose 5 mg/kg, route oral
Rattus norvegicus [12] = experiment: Reduction in synovitis damage in Freund's adjuvant-induced arthritis Lewis rat model at 5 mg/kg, po for 11 days; type: functional, organism-based; design: dose 5 mg/kg; method in brief: as §1
[13] = Plasma concentration in adjuvant-induced arthritis Lewis rat model at 5 mg/kg, po after 4 hrs; type: ADME, organism-based; design: dose 5 mg/kg, route oral

| clearance [1] [mL/min/kg] | IC50 [2] [nM] | IC50 (Blood) [nM] | Compound | also measured |
| --- | --- | --- | --- | --- |
| 186 | 20 | 150 | O=C(O)c1ccc(S(=O)(=O)CCc2c(CCNS(=O)(=O)Cc3c(F)cccc3F)n(C(c3ccccc3)c3ccccc3)c3ccc(Cl)cc23)cc1 |  |
|  |  |  | CC(c1cc2ccccc2s1)N(O)C(N)=O (configuration not stated) [ZILEUTON] | IC50 (MC9 [3]): 550 nM; Activity (MC9 [4]): Active |
| 6 | 30 | 20 | Cc1ccccc1CS(=O)(=O)NCCc1c(CCCc2ccc(C(=O)O)cc2)c2cc(Cl)ccc2n1C(c1ccccc1)c1ccccc1 |  |
|  |  |  | COc1ccc2cc([C@H](C)C(=O)O)ccc2c1 [NAPROXEN] | IC50 (MC9 [5]): 330 nM; IC50 (MC9 [6]): 200 nM; inhibition in vivo at 10 mg/kg (Rattus norvegicus [7]): 50% |
|  |  |  | Cc1ccc(-c2cc(C(F)(F)F)nn2-c2ccc(S(N)(=O)=O)cc2)cc1 [CELECOXIB] | inhibition in vivo at 2 mg/kg (Rattus norvegicus [8]): 90%; Activity (Rattus norvegicus [9]): Active; inhibition in vivo at 25 mg/kg (Rattus norvegicus [10]): 37%; concentration at 16 h [11]: 129 ng/mL; Activity (Rattus norvegicus [12]): Active; IC50 (MC9 [5]): 300 nM; IC50 (MC9 [6]): 400 nM; concentration at 4 h [13]: 1130 ng/mL |
| 13 | 30 | 30 | Cc1cccc(C)c1CS(=O)(=O)NCCc1c(CCOc2ccc(C(=O)O)cc2)c2cc(Cl)ccc2n1C(c1ccccc1)c1ccccc1 |  |
|  | 2000 | 900 | O=C(O)CCc1ccc(Cc2c(CCNS(=O)(=O)Cc3ccccc3)n(C(c3ccccc3)c3ccccc3)c3ccc(Cl)cc23)cc1 |  |
| 150 | 30 | 20 | O=C(O)CCc1ccc(S(=O)(=O)CCc2c(CCNS(=O)(=O)Cc3ccccc3)n(C(c3ccccc3)c3ccccc3)c3ccc(Cl)cc23)cc1 |  |
